Data as given in publication PMC9064382 (RSC Advances, 2019).

Legend:
Type in all cases: in vitro ADME
hOCT2 = target: T1, hOCT2 (Homo sapiens, UniProt O15244); assay: Inhibition of 14C-TEA uptake in hOCT2-transfected cells by liquorice ingredients; details: 5 min
T1 sequence (O15244 1-555): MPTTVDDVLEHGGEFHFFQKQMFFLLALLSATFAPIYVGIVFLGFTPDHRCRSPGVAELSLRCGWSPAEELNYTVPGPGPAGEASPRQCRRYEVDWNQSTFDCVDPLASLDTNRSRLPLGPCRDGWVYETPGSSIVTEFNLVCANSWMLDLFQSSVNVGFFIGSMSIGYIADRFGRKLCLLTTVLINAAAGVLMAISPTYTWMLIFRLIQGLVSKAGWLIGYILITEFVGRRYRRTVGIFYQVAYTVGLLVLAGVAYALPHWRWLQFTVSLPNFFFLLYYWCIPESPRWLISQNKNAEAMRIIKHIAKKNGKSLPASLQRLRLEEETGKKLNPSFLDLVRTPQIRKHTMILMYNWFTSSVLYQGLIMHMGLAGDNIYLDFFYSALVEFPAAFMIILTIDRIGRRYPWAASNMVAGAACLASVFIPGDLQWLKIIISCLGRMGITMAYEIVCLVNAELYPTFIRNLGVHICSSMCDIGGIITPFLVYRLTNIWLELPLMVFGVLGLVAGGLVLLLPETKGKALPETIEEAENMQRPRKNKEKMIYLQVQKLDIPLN

hOAT3 = target: T2, hOAT3 (Homo sapiens, UniProt Q8TCC7); assay: Inhibition of 3H-ES uptake in hOAT3-transfected cells by liquorice ingredients; details: read-out: IC50 on hOAT3; 3H-ES probe, 2 min
T2 sequence (Q8TCC7 1-542): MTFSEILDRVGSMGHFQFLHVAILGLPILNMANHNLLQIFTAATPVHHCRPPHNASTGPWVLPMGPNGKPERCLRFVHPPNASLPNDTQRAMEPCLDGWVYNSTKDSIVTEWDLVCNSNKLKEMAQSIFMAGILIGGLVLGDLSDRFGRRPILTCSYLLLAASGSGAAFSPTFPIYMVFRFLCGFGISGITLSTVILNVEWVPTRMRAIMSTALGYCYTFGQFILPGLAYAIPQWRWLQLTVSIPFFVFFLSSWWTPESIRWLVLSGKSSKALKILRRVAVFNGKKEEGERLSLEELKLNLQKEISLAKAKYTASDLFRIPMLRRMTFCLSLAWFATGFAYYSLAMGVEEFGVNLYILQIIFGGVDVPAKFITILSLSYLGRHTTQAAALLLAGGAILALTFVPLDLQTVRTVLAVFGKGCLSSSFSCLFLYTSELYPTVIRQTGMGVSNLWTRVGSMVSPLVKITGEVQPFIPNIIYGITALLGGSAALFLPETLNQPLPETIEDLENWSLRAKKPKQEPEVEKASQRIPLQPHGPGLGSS
In short: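 Transfected and mock cells were incubated 2 min at 37 °C with 200 nmol L−1 3H-ES plus test compound. The screen used a single 100 μmol L−1 concentration with reference inhibitors as positive controls, giving an inhibition rate (n = 3, mean ± sd). […] DMSO was <0.2%. Cells were stopped with cold DPBS, rinsed three times, lysed in 0.1 mol L−1 NaOH and counted by scintillation (dpm).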

hOATP1B1 = target: T3, hOATP1B1 (Homo sapiens, UniProt Q9Y6L6)
T3 sequence (Q9Y6L6 1-691): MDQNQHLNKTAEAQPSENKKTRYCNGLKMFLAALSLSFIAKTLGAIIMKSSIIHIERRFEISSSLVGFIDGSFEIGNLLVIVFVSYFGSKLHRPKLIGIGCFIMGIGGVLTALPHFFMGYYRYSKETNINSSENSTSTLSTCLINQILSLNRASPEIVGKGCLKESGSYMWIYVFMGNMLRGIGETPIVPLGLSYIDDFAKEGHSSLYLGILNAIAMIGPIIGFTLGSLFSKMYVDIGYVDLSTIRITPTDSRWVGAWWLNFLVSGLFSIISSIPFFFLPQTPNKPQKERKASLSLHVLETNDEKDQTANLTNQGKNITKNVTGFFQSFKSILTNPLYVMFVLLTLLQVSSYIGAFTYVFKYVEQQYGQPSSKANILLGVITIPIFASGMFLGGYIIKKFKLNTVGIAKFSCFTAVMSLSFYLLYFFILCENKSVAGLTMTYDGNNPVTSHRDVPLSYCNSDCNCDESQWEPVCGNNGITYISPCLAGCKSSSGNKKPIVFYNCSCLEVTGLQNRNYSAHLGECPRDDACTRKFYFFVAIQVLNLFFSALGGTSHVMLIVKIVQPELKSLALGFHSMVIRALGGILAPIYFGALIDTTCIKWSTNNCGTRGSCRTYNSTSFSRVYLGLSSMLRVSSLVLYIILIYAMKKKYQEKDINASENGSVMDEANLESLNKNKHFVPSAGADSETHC

C=CC(C)(C)c1cc(/C=C/C(=O)c2ccc(O)cc2)c(OC)cc1O [licochalcone A]
inhibitory rate on hOCT2 (hOCT2; 100 μm, 5 μmol L^−1 14C-TEA): 91.76% | IC50 (hOCT2; read-out: IC50 on hOCT2, 14C-TEA probe): 6.61 µM | IC50 (hOAT3): 3.6 µM | IC50 (hOATP1B1; read-out: IC50 on hOATP1B1, 3H-ES probe, 2 min): 1.27 µM | inhibition of hOATP1B1 (hOATP1B1; screening at 100 μm): strong inhibitors
